According to ChEMBL document CHEMBL1130383, “Anesthetic activity of novel water-soluble 2 beta-morpholinyl steroids and their modulatory effects at GABAA receptors” (J Med Chem, 1997):

Assays:
Mus musculus [1] = species on record: Mus musculus; assay: Effect on interval between loss of righting reflex and return to righting reflex (sleep duration) was measured at a dose twice that of hypnotic dose; caused convulsions and was not tested for the sleeping duration; assay type: functional, organism-based
Mus musculus [2] = assay: Hypnotic dose by observing loss of righting reflex for a minimum period of 30 sec in 50% of treated mice after iv administration; caused convulsions and not tested further; assay type: functional, organism-based
[3] = molecular target: GABA-A receptor; anion channel; assay: The concentration required to inhibit 50% of binding of [35S]TBPS to Gamma-aminobutyric acid A receptor to rat whole brain membranes.; assay type: cell membranes
[4] = molecular target: GABA-A receptor; anion channel (Bos taurus) (UniProt P10063+P08220+P20237+P08219+P10064+P22300); assay: Concentration required to potentiate GABA-evoked currents in voltage-clamped bovine chromaffin cells by 300%; assay type: functional
In short: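 Adult bovine chromaffin cells, primary culture, recorded 4 h to 2 days after plating. Whole-cell patch clamp, continuous superfusion with 140 mM NaCl, 2.8 mM KCl, 2 mM MgCl2, 1 mM CaCl2, 10 mM HEPES (pH 7.2). CsCl-based pipette solution, room temperature (18–22 °C). Currents filtered at 500 Hz. Steroid concentration enhancing the GABA-evoked response by 300% of control was interpolated; mean ± SEM of N cells.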

[5] = Therapeutic index by the ratio between LD50 to HD50
Mus musculus [6] = assay: Hypnotic dose was determined by observing loss of righting reflex for a minimum period of 30 sec in 50% of treated mice after i.v. administration.; assay type: functional
In short: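 Male CFLP mice (25–35 g), tested in the light period. Groups of eight received an i.v. lateral tail vein injection over 10 s (10 mL kg-1) on a μmol/kg dose series, e.g. 2–16, with extra doses added. Vehicle was saline for amine salts; standards were in HPCD/saline, emulsion or saline. HD50 with 95% confidence limits was obtained by probit analysis of the fraction showing LRR ≥30 s.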

Structure (SMILES): C[C@]12C[C@H](N3CCOCC3)[C@@H](O)C[C@@H]1CC[C@H]1[C@@H]3CC[C@H](C(=O)CCl)[C@@]3(C)CC(=O)[C@@H]12
- SD (Mus musculus [1]): Convulsant
- HD50 (Mus musculus [2]): Convulsant
- IC50 [3]: 9040 nM
- POT [4]: 1500 nM

Structure (SMILES): C[C@]12C[C@H](N3CCOCC3)[C@@H](O)C[C@@H]1CC[C@@H]1[C@@H]2CC[C@]2(C)[C@@H](C(=O)CCl)CC[C@@H]12
- IC50 [3]: 171 nM
- selectivity ratio [5]: 6.1
- HD50 (Mus musculus [6]): 8.5 µM/kg
- POT [4]: 150 nM

Structure (SMILES): CC1(C)CN([C@H]2C[C@@]3(C)[C@@H](CC[C@H]4[C@@H]5CC[C@H](C(=O)CCl)[C@@]5(C)CC(=O)[C@@H]43)C[C@@H]2O)CCO1
- IC50 [3]: 206 nM
- HD50 (Mus musculus [6]): 13.4 µM/kg
- POT [4]: 450 nM

Structure (SMILES): CC(=O)[C@H]1CC[C@H]2[C@@H]3CC[C@H]4C[C@H](O)[C@@H](N5CCO[C@H](C)C5)C[C@]4(C)[C@H]3CC[C@]12C
- IC50 [3]: 369 nM
- HD50 (Mus musculus [6]): 15 µM/kg
- POT [4]: 250 nM

Structure (SMILES): C[C@]12C[C@H](N3CCOCC3)[C@@H](O)C[C@@H]1CC[C@@H]1[C@@H]2CC[C@]2(C)[C@@H](C(=O)CO)CC[C@@H]12
- IC50 [3]: 3040 nM
- HD50 (Mus musculus [6]): 31.6 µM/kg
- POT [4]: 2300 nM

Structure (SMILES): CCCC(C)C1(CC)C(=O)NC(=S)NC1=O (configuration not stated) [THIOPENTAL]
- IC50 [3]: 29500 nM
- selectivity ratio [5]: 3.7
- HD50 (Mus musculus [6]): 83 µM/kg
- POT [4]: 30000 nM

Structure (SMILES): CC(=O)[C@H]1CC[C@H]2[C@@H]3CC[C@H]4C[C@H](O)CC[C@]4(C)[C@H]3CC[C@]12C [BREXANOLONE]
- IC50 [3]: 91 nM
- HD50 (Mus musculus [6]): 10 µM/kg
- POT [4]: 105 nM

Structure (SMILES): CC(=O)SCC(=O)[C@H]1CC[C@H]2[C@@H]3CC[C@H]4C[C@H](O)[C@@H](N5CCOC(C)(C)C5)C[C@]4(C)[C@H]3C(=O)C[C@]12C
- IC50 [3]: 261 nM
- HD50 (Mus musculus [6]): 7.9 µM/kg
- POT [4]: 245 nM

Structure (SMILES): CC(=O)SCC(=O)[C@H]1CC[C@H]2[C@@H]3CC[C@H]4C[C@H](O)[C@@H](N5CCOC(C)(C)C5)C[C@]4(C)[C@H]3CC[C@]12C
- SD (Mus musculus [1]): Convulsant
- HD50 (Mus musculus [2]): Convulsant
- IC50 [3]: 32 nM

Structure (SMILES): CC1(C)CN([C@H]2C[C@@]3(C)[C@@H](CC[C@@H]4[C@@H]3CC[C@]3(C)[C@@H](C(=O)CO)CC[C@@H]43)C[C@@H]2O)CCO1
- IC50 [3]: 267 nM
- HD50 (Mus musculus [6]): 18.4 µM/kg
- POT [4]: 310 nM

Structure (SMILES): CC(=O)[C@H]1CC[C@H]2[C@@H]3CC[C@H]4C[C@H](O)[C@@H](N5C[C@@H](C)O[C@@H](C)C5)C[C@]4(C)[C@H]3C(=O)C[C@]12C
- IC50 [3]: 3200 nM
- selectivity ratio [5]: 5.8
- HD50 (Mus musculus [6]): 14.4 µM/kg

Structure (SMILES): CC(C)c1cccc(C(C)C)c1O [PROPOFOL]
- selectivity ratio [5]: 3.5
- HD50 (Mus musculus [6]): 68 µM/kg
- POT [4]: 2000 nM

Structure (SMILES): CC(=O)[C@H]1CC[C@H]2[C@@H]3CC[C@H]4C[C@H](O)[C@@H](N5CCOC(C)(C)C5)C[C@]4(C)[C@H]3CC[C@]12C
- IC50 [3]: 107 nM
- HD50 (Mus musculus [6]): 17.4 µM/kg
- POT [4]: 120 nM

Structure (SMILES): CC(=O)[C@H]1CC[C@H]2[C@@H]3CC[C@H]4C[C@H](O)[C@@H](N5CCO[C@H](C(C)C)C5)C[C@]4(C)[C@H]3C(=O)C[C@]12C
- IC50 [3]: 90 nM
- selectivity ratio [5]: 9.9
- HD50 (Mus musculus [6]): 3.4 µM/kg

Structure (SMILES): CC(=O)OCC(=O)[C@H]1CC[C@H]2[C@@H]3CC[C@H]4C[C@H](O)[C@@H](N5CCOC(C)(C)C5)C[C@]4(C)[C@H]3C(=O)C[C@]12C
- IC50 [3]: 951 nM
- HD50 (Mus musculus [6]): 21.1 µM/kg
- POT [4]: 1300 nM

Structure (SMILES): CC(=O)[C@H]1CC[C@H]2[C@@H]3CC[C@H]4C[C@H](O)[C@@H](N5CCSC(C)(C)C5)C[C@]4(C)[C@H]3C(=O)C[C@]12C
- IC50 [3]: 209 nM
- selectivity ratio [5]: 16.3
- HD50 (Mus musculus [6]): 13.7 µM/kg

Structure (SMILES): CC1(C)CN([C@H]2C[C@@]3(C)[C@@H](CC[C@@H]4[C@@H]3CC[C@]3(C)[C@@H](C(=O)CCl)CC[C@@H]43)C[C@@H]2O)CCO1
- IC50 [3]: 39 nM
- HD50 (Mus musculus [6]): 17.6 µM/kg
- POT [4]: 380 nM

Structure (SMILES): CC(=O)[C@H]1CC[C@H]2[C@@H]3CC[C@H]4C[C@H](O)[C@@H](N5CCOCC5)C[C@]4(C)[C@H]3C(=O)C[C@]12C
- IC50 [3]: 2560 nM
- selectivity ratio [5]: 4.6
- HD50 (Mus musculus [6]): 34.6 µM/kg

Structure (SMILES): CC[C@@H]1CN([C@H]2C[C@@]3(C)[C@@H](CC[C@H]4[C@@H]5CC[C@H](C(C)=O)[C@@]5(C)CC(=O)[C@@H]43)C[C@@H]2O)CCO1
- IC50 [3]: 317 nM
- selectivity ratio [5]: 5.8
- HD50 (Mus musculus [6]): 8.7 µM/kg
- POT [4]: 910 nM

Structure (SMILES): CC(=O)OCC(=O)[C@H]1CC[C@H]2[C@@H]3CC[C@H]4C[C@H](O)[C@@H](N5CCOCC5)C[C@]4(C)[C@H]3CC[C@]12C
- IC50 [3]: 270 nM
- HD50 (Mus musculus [6]): 31 µM/kg
- POT [4]: 660 nM

Structure (SMILES): CC(=O)[C@H]1CC[C@H]2[C@@H]3CC[C@@H]4C[C@H](O)CC[C@]4(C)[C@H]3CC[C@]12C [ELTANOLONE]
- IC50 [3]: 117 nM
- HD50 (Mus musculus [6]): 9.5 µM/kg
- POT [4]: 115 nM
